Source: ChEMBL document CHEMBL1123503, “Synthesis and biological activity of 3-amino-5-(3,5-diamino-6-chloropyrazin-2-yl)-1,2,4-oxadiazole: an amiloride prodrug” (1986)

Tests used:
Rattus norvegicus [1] = assay: Compound was evaluated for diuretic activity determined by the ability to induce electrolytic excretion (K+) at a time period of 0-24 hr for dose 3 mg/kg; assay type: functional, Urine
Procedure, shortened: (§1)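 Female Sprague-Dawley rats weighing 160-170 g were dosed orally at 3, 9, 27 or 81 mg/kg, housed three per cage, with three cages per dose. Urinary Na+, K+ and Cl- (mequiv × 100) and urine volume (mL) were measured over 0-5 h and 0-24 h after dosing. A placebo group was run alongside.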

Rattus norvegicus [2] = assay: Compound was evaluated for diuretic activity determined by the ability to induce electrolytic excretion (K+) at a time period of 0-24 hr for dose 81 mg/kg; assay type: functional, Urine; design: unit: mequiv × 100; procedure, shortened: as §1
Rattus norvegicus [3] = assay: Compound was evaluated for diuretic activity determined by the ability to induce electrolytic excretion (K+) at a time period of 0-24 hr for dose 9 mg/kg; assay type: functional, Urine; procedure, shortened: as §1
Rattus norvegicus [4] = assay: Compound was evaluated for diuretic activity determined by the ability to induce electrolytic excretion (K+) at a time period of 0-5 hr for dose 27 mg/kg; assay type: functional, Urine; procedure, shortened: as §1
Rattus norvegicus [5] = assay: Compound was evaluated for diuretic activity determined by the ability to induce electrolytic excretion (K+) at a time period of 0-5 hr for dose 3 mg/kg; assay type: functional, Urine; procedure, shortened: as §1
Rattus norvegicus [6] = assay: Compound was evaluated for diuretic activity determined by the ability to induce electrolytic excretion (K+) at a time period of 0-5 hr for dose 81 mg/kg; assay type: functional, Urine; procedure, shortened: as §1
Rattus norvegicus [7] = assay: Compound was evaluated for diuretic activity determined by the ability to induce electrolytic excretion (K+) at a time period of 0-5 hr for dose 9 mg/kg; assay type: functional, Urine; procedure, shortened: as §1
Rattus norvegicus [8] = assay: Compound was evaluated for diuretic activity determined by the ability to induce electrolytic excretion (Na+) at a time period of 0-24 hr for dose 27 mg/kg; assay type: functional, Urine; procedure, shortened: as §1
Rattus norvegicus [9] = assay: Compound was evaluated for diuretic activity determined by the ability to induce electrolytic excretion (Na+) at a time period of 0-24 hr for dose 3 mg/kg; assay type: functional, Urine; procedure, shortened: as §1
Rattus norvegicus [10] = assay: Compound was evaluated for diuretic activity determined by the ability to induce electrolytic excretion (Na+) at a time period of 0-24 hr for dose 81 mg/kg; assay type: functional, Urine; procedure, shortened: as §1
Rattus norvegicus [11] = assay: Compound was evaluated for diuretic activity determined by the ability to induce electrolytic excretion (Na+) at a time period of 0-24 hr for dose 9 mg/kg; assay type: functional, Urine; procedure, shortened: as §1
Rattus norvegicus [12] = assay: Compound was evaluated for diuretic activity determined by the ability to induce electrolytic excretion (Na+) at a time period of 0-5 hr for dose 27 mg/kg; assay type: functional, Urine; procedure, shortened: as §1
Rattus norvegicus [13] = assay: Compound was evaluated for diuretic activity determined by the ability to induce electrolytic excretion (Na+) at a time period of 0-5 hr for dose 3 mg/kg; assay type: functional, Urine; procedure, shortened: as §1
Rattus norvegicus [14] = assay: Compound was evaluated for diuretic activity determined by the ability to induce electrolytic excretion (Na+) at a time period of 0-5 hr for dose 81 mg/kg; assay type: functional, Urine; procedure, shortened: as §1
Rattus norvegicus [15] = assay: Compound was evaluated for diuretic activity determined by the ability to induce electrolytic excretion (Na+) at a time period of 0-5 hr for dose 9 mg/kg; assay type: functional, Urine; procedure, shortened: as §1
Rattus norvegicus [16] = assay: Urine volumes was determined at time period of 0-5 hours for dose 27 mg/kg; assay type: functional
Procedure, shortened: (§2)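 Female Sprague-Dawley rats (160-170 g) were dosed orally at 3-81 mg/kg, with a placebo group. Housing was three rats per cage and three cages per dose. Urinary Na+, K+ and Cl- (mequiv × 100) and urine volume were measured over 0-5 h and 0-24 h.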

Rattus norvegicus [17] = assay: Urine volumes was determined at time period of 0-5 hours for dose 9 mg/kg; assay type: functional; procedure, shortened: as §2
Rattus norvegicus [18] = assay: Compound was evaluated for diuretic activity determined by the ability to induce electrolytic excretion (Cl-) at a time period of 0-24 hr for dose 27 mg/kg; assay type: functional, Urine; procedure, shortened: as §1
Rattus norvegicus [19] = assay: Compound was evaluated for diuretic activity determined by the ability to induce electrolytic excretion (Cl-) at a time period of 0-24 hr for dose 3 mg/kg; assay type: functional, Urine; procedure, shortened: as §1
Rattus norvegicus [20] = assay: Compound was evaluated for diuretic activity determined by the ability to induce electrolytic excretion (Cl-) at a time period of 0-24 hr for dose 81 mg/kg; assay type: functional, Urine; procedure, shortened: as §1
Rattus norvegicus [21] = assay: Compound was evaluated for diuretic activity determined by the ability to induce electrolytic excretion (Cl-) at a time period of 0-24 hr for dose 9 mg/kg; assay type: functional, Urine; procedure, shortened: as §1
Rattus norvegicus [22] = assay: Compound was evaluated for diuretic activity determined by the ability to induce electrolytic excretion (Cl-) at a time period of 0-5 hr for dose 3 mg/kg; assay type: functional, Urine; procedure, shortened: as §1
Rattus norvegicus [23] = assay: Compound was evaluated for diuretic activity determined by the ability to induce electrolytic excretion (Cl-) at a time period of 0-5 hr for dose 81 mg/kg; assay type: functional, Urine; procedure, shortened: as §1
Rattus norvegicus [24] = assay: Compound was evaluated for diuretic activity determined by the ability to induce electrolytic excretion (Cl-) at a time period of 0-5 hr for dose 9 mg/kg; assay type: functional, Urine; procedure, shortened: as §1
Rattus norvegicus [25] = assay: Compound was evaluated for diuretic activity determined by the ability to induce electrolytic excretion (K+) at a time period of 0-24 hr for dose 27 mg/kg; assay type: functional, Urine; procedure, shortened: as §1
Rattus norvegicus [26] = assay: Urine volumes was determined in Sprague-Dawley rats was determined at time period of 0-5 hours at 9 mg/kg; assay type: functional; procedure, shortened: as §1
Rattus norvegicus [27] = assay: Urine volumes in Sprague-Dawley rats was determined at time period of 0-5 hours at 3 mg/kg; assay type: functional; procedure, shortened: as §1
Rattus norvegicus [28] = assay: Urine volumes in Sprague-Dawley rats was determined at time period of 0-5 hours at 81 mg/kg; assay type: functional; procedure, shortened: as §1
Rattus norvegicus [29] = assay: Urine volumes in Sprague-Dawley rats was determined at time period of 0-5 hours at 27 mg/kg; assay type: functional; procedure, shortened: as §1
Rattus norvegicus [30] = assay: Compound was evaluated for diuretic activity determined by the ability to induce electrolytic excretion (Cl-) at a time period of 0-5 hr for dose 27 mg/kg; assay type: functional, Urine; procedure, shortened: as §1
Canis familiaris [31] = assay: Diuretic activity in mongrel dog was determined by the ability to induce electrolytic excretion (K+) at a time period of 0-5 hr after administration of 5 mg/kg dose.
Canis familiaris [32] = assay: Diuretic activity in mongrel dog was determined by the ability to induce electrolytic excretion (Na+) at a time period of 0-5 hr after administration of 5 mg/kg dose.
Canis familiaris [33] = assay: Diuretic activity in mongrel dog was determined by the ability of compound to induce electrolytic excretion (CL-) at a time period of 0-5 hr after administration of 5 mg/kg dose.

Question: What does the source list for CN(C)c1nc(N)c(-c2nc(N)no2)nc1Cl?
Answer: Diuretic effect (Rattus norvegicus [1]): 97; Diuretic effect (Rattus norvegicus [2]): 53; Diuretic effect (Rattus norvegicus [3]): 83; Diuretic effect (Rattus norvegicus [4]): 1; Diuretic effect (Rattus norvegicus [5]): 2; Diuretic effect (Rattus norvegicus [6]): 1; Diuretic effect (Rattus norvegicus [7]): 2; Diuretic effect (Rattus norvegicus [8]): 341; Diuretic effect (Rattus norvegicus [9]): 202; Diuretic effect (Rattus norvegicus [10]): 352; Diuretic effect (Rattus norvegicus [11]): 258; Diuretic effect (Rattus norvegicus [12]): 107; Diuretic effect (Rattus norvegicus [13]): 64; Diuretic effect (Rattus norvegicus [14]): 108; Diuretic effect (Rattus norvegicus [15]): 88; Diuretic effect (Rattus norvegicus [16]): 0.6; Diuretic effect (Rattus norvegicus [17]): 7.2; Diuretic effect (Rattus norvegicus [18]): 270; Diuretic effect (Rattus norvegicus [19]): 170; Diuretic effect (Rattus norvegicus [20]): 267; Diuretic effect (Rattus norvegicus [21]): 200; Diuretic effect (Rattus norvegicus [22]): 40; Diuretic effect (Rattus norvegicus [23]): 57; Diuretic effect (Rattus norvegicus [24]): 48; Diuretic effect (Rattus norvegicus [25]): 82; Urine volume (Rattus norvegicus [26]): 32 mL; Urine volume (Rattus norvegicus [27]): 28 mL; Urine volume (Rattus norvegicus [28]): 30 mL; Urine volume (Rattus norvegicus [29]): 31 mL; Diuretic effect (Rattus norvegicus [30]): 63; Diuretic effect (Canis familiaris [31]): 0.6; Diuretic effect (Canis familiaris [32]): 7.2; Diuretic effect (Canis familiaris [33]): 3
